Assay results as given in ChEMBL document CHEMBL1141617, “Synthesis and evaluation of antitumoral activity of ester and amide derivatives of 2-arylamino-6-trifluoromethyl-3-pyridinecarboxylic acids” (2008).

Key:
Format in all cases: functional
CAKI-1 = assay: Growth inhibition of human CAKI1 cells
In short: (§1)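 NCI 60 human tumour cell line panel grown in RPMI1640 with 5% fetal calf serum and 2 mM L-glutamine. Cells seeded at a density set by each line's growth characteristics and preincubated 24 h. Compounds added in DMSO at 10^-4 to 10^-8 M (five 10-fold dilutions) and left 48 h continuously. Growth read by sulforhodamine B protein stain. GI50 is the molar concentration giving 50% net growth inhibition.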

RXF 393 = assay: Growth inhibition of human RXF393 cells; details: for TGI: read-out: Log TGI (converted); in short: as §1
A498 = assay: Growth inhibition of human A498 cells; details: for TGI: read-out: Log TGI (converted); in short: as §1
OVCAR-5 = assay: Growth inhibition of human OVCAR5 cells; in short: as §1
NCI-H522 = assay: Growth inhibition of human NCI-H522 cells; details: for TGI: read-out: Log TGI (converted); in short: as §1
UO-31 = assay: Growth inhibition of human UO31 cells; in short: as §1
IGROV-1 = assay: Growth inhibition of human IGROV1 cells; in short: as §1
SNB-75 = assay: Growth inhibition of human SNB75 cells; in short: as §1
HOP-92 = assay: Growth inhibition of human HOP92 cells; details: for TGI: read-out: Log TGI (converted); in short: as §1
SK-MEL-5 = assay: Growth inhibition of human SK-MEL5 cells; details: for TGI: read-out: Log TGI (converted); in short: as §1
Hs-578T = assay: Growth inhibition of human HS578T cells; details: for TGI: read-out: Log TGI (converted); in short: as §1
CCRF-CEM = assay: Growth inhibition of human CCRF-CEM cells; in short: as §1
K562 = assay: Growth inhibition of human K562 cells; in short: as §1
MOLT-4 = assay: Growth inhibition of human MOLT4 cells; details: for TGI: read-out: Log TGI (converted); in short: as §1
SF-295 = assay: Growth inhibition of human SF295 cells; in short: as §1
HL-60 = assay: Growth inhibition of human HL60 cells; details: for TGI: read-out: Log TGI (converted); in short: as §1
RPMI-8226 = assay: Growth inhibition of human RPMI8226 cells; in short: as §1
MDA-MB-231 = assay: Growth inhibition of human MDA-MB-231 cells; details: for TGI: read-out: Log TGI (converted); in short: as §1
MCF7 = assay: Growth inhibition of human MCF7 cells; details: for TGI: read-out: Log TGI (converted); in short: as §1
SR = assay: Growth inhibition of human SR cells; details: for TGI: read-out: Log TGI (converted); in short: as §1
T47D = assay: Growth inhibition of human T47D cells; details: for TGI: read-out: Log TGI (converted); in short: as §1
OVCAR-3 = assay: Growth inhibition of human OVCAR-3 cells; in short: as §1
KM12 = assay: Growth inhibition of human KM12 cells; in short: as §1
PC-3 = assay: Growth inhibition of human PC3 cells; in short: as §1
HCC 2998 = assay: Growth inhibition of human HCC2998 cells; details: for TGI: read-out: Log TGI (converted); in short: as §1
[1] = Growth inhibition of human H23 cells; details: NCI-H23; in short: as §1
ACHN = assay: Growth inhibition of human ACHN cells; in short: as §1
UACC-62 = assay: Growth inhibition of human UACC62 cells; in short: as §1
EKVX = assay: Growth inhibition of human EKVX cells; in short: as §1
OVCAR-4 = assay: Growth inhibition of human OVCAR4 cells; in short: as §1
SK-OV-3 = assay: Growth inhibition of human SKOV3 cells; in short: as §1
HCT-116 = assay: Growth inhibition of human HCT116 cells; in short: as §1
LOX IMVI = assay: Growth inhibition of human LOXIMVI cells; details: for TGI: read-out: Log TGI (converted); in short: as §1
COLO 205 = assay: Growth inhibition of human COLO205 cells; details: for TGI: read-out: Log TGI (converted); in short: as §1
Malme-3M = assay: Growth inhibition of human MALME3M cells; in short: as §1
HCT-15 = assay: Growth inhibition of human HCT15 cells; in short: as §1
U-251 = assay: Growth inhibition of human U251 cells; in short: as §1
NCI-H226 = assay: Growth inhibition of human NCI-H226 cells; in short: as §1
[2] = Growth inhibition of human NCI-322M cells; in short: as §1
SK-MEL-2 = assay: Growth inhibition of human SKMEL2 cells; in short: as §1
NCI-H460 = assay: Growth inhibition of human NCI-H460 cells; in short: as §1
[3] = Growth inhibition of human ADR-RES cells; in short: as §1
UACC-257 = assay: Growth inhibition of human UACC257 cells; in short: as §1

## COc1cccc(NC(=O)c2ccc(C(F)(F)F)nc2Nc2ccc(Cl)cc2C)c1
CAKI-1
  GI50: 2750 nM
RXF 393
  GI50: 1170 nM
A498
  GI50: 1660 nM
OVCAR-5
  GI50: 2510 nM
NCI-H522
  GI50: 1290 nM
  TGI: 7240 nM
UO-31
  GI50: 1450 nM
UO-31; read-out: Log TGI (converted)
  TGI: 8320 nM

## Cc1ccc(Cl)cc1Nc1nc(C(F)(F)F)ccc1C(=O)N1CCN(c2ccc(F)cc2)CC1
CAKI-1
  GI50: 1510 nM
IGROV-1
  GI50: 132 nM
SNB-75
  GI50: < 10 nM

## COc1ccc(N2CCN(C(=O)c3ccc(C(F)(F)F)nc3Nc3cc(Cl)ccc3C)CC2)cc1
CAKI-1
  GI50: 1380 nM
IGROV-1
  GI50: 51.3 nM
UO-31
  GI50: 1700 nM
HOP-92
  GI50: 1480 nM
  TGI: 7940 nM
SK-MEL-5
  GI50: 955 nM

## COc1cccc(OC(=O)c2ccc(C(F)(F)F)nc2Nc2cc(Cl)ccc2C)c1
Hs-578T
  GI50: 1230 nM
  TGI: 4790 nM
RXF 393
  GI50: 245 nM
  TGI: 977 nM
CCRF-CEM
  GI50: 2140 nM
CCRF-CEM; read-out: Log TGI (converted)
  TGI: 5130 nM
K562
  GI50: 3090 nM
K562; read-out: Log TGI (converted)
  TGI: 9330 nM
HOP-92
  GI50: 1620 nM
  TGI: 6920 nM
MOLT-4
  GI50: 3090 nM
  TGI: 7940 nM

## Cc1cc(Cl)ccc1Nc1nc(C(F)(F)F)ccc1C(=O)N1CCN(c2cccc(Cl)c2)CC1
IGROV-1
  GI50: 1780 nM
SNB-75
  GI50: 1120 nM

## COc1ccc(NC(=O)c2ccc(C(F)(F)F)nc2Nc2ccc(Cl)cc2C)cc1Cl
SF-295
  GI50: 2340 nM
HL-60
  GI50: 2400 nM
  TGI: 5370 nM
RPMI-8226
  GI50: 2090 nM
RPMI-8226; read-out: Log TGI (converted)
  TGI: 4900 nM
MDA-MB-231
  GI50: 1660 nM
  TGI: 6760 nM
MCF7
  GI50: 2400 nM
SR
  GI50: 1700 nM
  TGI: 6460 nM
K562
  GI50: 2400 nM
MOLT-4
  GI50: 1550 nM
  TGI: 4900 nM

## COc1cc(NC(=O)c2ccc(C(F)(F)F)nc2Nc2ccc(Cl)cc2C)cc(OC)c1OC
HL-60
  GI50: 1740 nM
T47D
  GI50: 2450 nM
OVCAR-3
  GI50: 2400 nM
KM12
  GI50: 1550 nM
NCI-H522
  GI50: 1620 nM
CCRF-CEM
  GI50: 1580 nM
IGROV-1
  GI50: 955 nM
PC-3
  GI50: 1860 nM
HCC 2998
  GI50: 1910 nM
  TGI: 5620 nM
[1]
  GI50: 2190 nM

## COc1cc(NC(=O)c2ccc(C(F)(F)F)nc2Nc2cc(Cl)ccc2C)cc(OC)c1OC
HL-60
  GI50: 22.9 nM
  LC50: 7240 nM
  TGI: 1620 nM
CAKI-1
  GI50: 2400 nM
T47D
  GI50: 2140 nM
  TGI: 9550 nM
ACHN
  GI50: 1780 nM
RPMI-8226
  GI50: 457 nM
UACC-62
  GI50: 955 nM
MDA-MB-231
  GI50: 1660 nM
  TGI: 8910 nM
A498
  GI50: 2340 nM
NCI-H522
  GI50: 2290 nM
  TGI: 7410 nM
SR
  GI50: 18.6 nM
  TGI: 302 nM
CCRF-CEM
  GI50: < 10 nM
K562
  GI50: 676 nM
IGROV-1
  GI50: 407 nM
EKVX
  GI50: 2750 nM
PC-3
  GI50: 1200 nM
PC-3; read-out: Log TGI (converted)
  TGI: 5370 nM
HOP-92
  GI50: < 10 nM
  TGI: 1660 nM
MOLT-4
  GI50: < 10 nM
  TGI: 41.7 nM
HCC 2998
  GI50: < 10 nM
  TGI: 5370 nM
SK-MEL-5
  GI50: 1170 nM
  TGI: 10000 nM
OVCAR-4
  GI50: 1740 nM
SK-OV-3
  GI50: 2040 nM
[1]
  GI50: 2190 nM
SNB-75
  GI50: 1070 nM
HCT-116
  GI50: 2510 nM
LOX IMVI
  GI50: 724 nM
  TGI: 2400 nM

## Cc1ccc(Cl)cc1Nc1nc(C(F)(F)F)ccc1C(=O)N1CCN(c2cccc(Cl)c2)CC1
SR
  GI50: 2750 nM

## Cc1cc(Cl)ccc1Nc1nc(C(F)(F)F)ccc1C(=O)Nc1cccc(C(F)(F)F)c1
HL-60
  GI50: 2040 nM
  TGI: 4680 nM
ACHN
  GI50: 2750 nM
ACHN; read-out: Log TGI (converted)
  TGI: 8910 nM
COLO 205
  GI50: 2510 nM
  TGI: 6170 nM
KM12
  GI50: 2090 nM
MDA-MB-231
  GI50: 2040 nM
  TGI: 8130 nM
Malme-3M
  GI50: 2000 nM
Malme-3M; read-out: Log TGI (converted)
  TGI: 9120 nM
A498
  GI50: 2820 nM
  TGI: 7410 nM
MCF7
  GI50: 2290 nM
  TGI: 7760 nM
HCT-15
  GI50: 2570 nM
HCT-15; read-out: Log TGI (converted)
  TGI: 7410 nM
SR
  GI50: 2570 nM
  TGI: 8320 nM
EKVX
  GI50: 1860 nM
U-251
  GI50: 3020 nM
U-251; read-out: Log TGI (converted)
  TGI: 9770 nM
HOP-92
  GI50: 2190 nM
  TGI: 8130 nM
SK-MEL-5
  GI50: 2820 nM
  TGI: 9330 nM
SK-OV-3
  GI50: 2450 nM
LOX IMVI
  GI50: 2820 nM
  TGI: 8510 nM

## Cc1ccc(Cl)cc1Nc1nc(C(F)(F)F)ccc1C(N)=O
Hs-578T
  GI50: 813 nM
  TGI: 3980 nM
NCI-H226
  GI50: 1450 nM
NCI-H226; read-out: Log TGI (converted)
  TGI: 9770 nM
[2]
  GI50: 2040 nM
SK-MEL-5
  GI50: 1910 nM
  TGI: 6610 nM
LOX IMVI
  GI50: 2240 nM

## Cc1ccc(Cl)cc1Nc1nc(C(F)(F)F)ccc1C(=O)Oc1ccc(Cl)cc1
OVCAR-3
  GI50: 2570 nM
OVCAR-3; read-out: Log TGI (converted)
  TGI: 8910 nM
HOP-92
  GI50: 1910 nM

## Cc1ccc(Cl)cc1Nc1nc(C(F)(F)F)ccc1C(=O)Nc1cccc(C(F)(F)F)c1
SK-MEL-2
  GI50: 2450 nM
SK-MEL-2; read-out: Log TGI (converted)
  TGI: 6610 nM
T47D
  GI50: 2240 nM
  TGI: 8910 nM
RXF 393
  GI50: 2690 nM
  TGI: 7940 nM
RPMI-8226
  GI50: 2340 nM
NCI-H460
  GI50: 2820 nM
NCI-H460; read-out: Log TGI (converted)
  TGI: 10000 nM
[3]
  GI50: 2140 nM
[3]; read-out: Log TGI (converted)
  TGI: 7590 nM
COLO 205
  GI50: 1740 nM
  TGI: 3390 nM
UACC-257
  GI50: 2950 nM
UACC-257; read-out: Log TGI (converted)
  TGI: 8320 nM
MDA-MB-231
  GI50: 2290 nM
  TGI: 9550 nM
A498
  GI50: 2950 nM
  TGI: 8510 nM
MCF7
  GI50: 2510 nM
  TGI: 9550 nM
NCI-H522
  GI50: 1780 nM
  TGI: 6310 nM
CCRF-CEM
  GI50: 2820 nM
IGROV-1
  GI50: 1700 nM
PC-3
  GI50: 2090 nM
HOP-92
  GI50: 2190 nM
  TGI: 8710 nM
MOLT-4
  GI50: 2750 nM
  TGI: 10000 nM
HCC 2998
  GI50: 1780 nM
  TGI: 4470 nM
SK-MEL-5
  GI50: 2190 nM
  TGI: 4470 nM
SK-OV-3
  GI50: 1740 nM
SK-OV-3; read-out: Log TGI (converted)
  TGI: 5500 nM
HCT-116
  GI50: 2400 nM
